Data on 14 compounds can be found in paper PMC4332700 (RSC advances, 2015).

The subject of series [1] is α-syn. Briefly: 15N-HSQC titration binding studies with 15N-labeled α-syn. The note with it: for Binding locus on α-syn from titration shifts in 15N HSQC spectra: 200 or 400 µM α-syn, no added HFIP, 293 or 303 K.
In a further series the test system is α-synuclein. Briefly: Inhibition of HFIP-induced α-syn amyloid formation. The note with it: for %-Inhib. of HFIP-induced α-syn amyloid formation: converted from the %-of-control ThT and CD values; for Formation of off-path (non-amyloid) precipitates in the inhibition assays: 2 vol-% HFIP assay, EGCG at 2:1 molar ratio. The class given is biochemical. The procedure, abridged: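 α-Syn (85 ± 5 μM; pH 6.6, 50 mM potassium phosphate, 50 mM NaCl) stirred at 37 ± 3 °C with test compound (1–4 molar equiv), then HFIP to 2 vol% after 4 h. Aliquots diluted to 4.5 μM α-syn every 2–6 h for CD, inhibitor-matched blank, [θ]218 and Δ[θ]196 read. At 16–18 h, ThT added (8-fold excess) and emission read. Values as %-of-uninhibited-control, converted to %-inhibition; mean of ≥2 experiments.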

Series [2] in a line: NMR determination of folded state population of peptides. Type of series: physicochemical. The note with it: 300K; for Folded state population (χF): based on NMR data.
For series [3], the system named is α-syn. The note with it: cited from earlier work.
In series [4] the test system is α-syn. The note with it: on going from 1:1 to 5:1 EGCG/α-syn, published spectra; cited from earlier work.
For series [5], the system named is α-syn. In words: CD and visual inspection of EGCG/α-syn mixtures. The class given is biochemical. The note with it: 100 µM α-syn, 1:1 α-syn:EGCG, 1.5 vol-% HFIP; β-sheet signature at 24 hours.

As to KKLTVW-IpGK-WITVSA [WW2], in the series on α-syn [1], the “Binding locus on α-syn from titration shifts in 15N HSQC spectra” value is reported as “M116-E137 sequence segment”. Besides, the “%-Inhib. of HFIP-induced α-syn amyloid formation” value was ~ 50% with α-synuclein (1 molar equiv. inhibitor) and ~ 75% in the series with α-synuclein (2 molar equiv. inhibitor).

On to (RYTTVCIRKYE)2 (disulfide) [RY-VCI-YE], for which the figures for the “%-Inhib. of HFIP-induced α-syn amyloid formation” value with α-synuclein (1 molar equiv. inhibitor) and in the series with α-synuclein (2 molar equiv. inhibitor) were ~ 50% and ~ 80%, respectively.

On to (RWTTHCHRKWE)2 (disulfide) [RW-HCH-WE], for which the “Binding locus on α-syn from titration shifts in 15N HSQC spectra” value with α-syn [1] is given as “very large shifts were observed at C-terminal sites”. The “%-Inhib. of HFIP-induced α-syn amyloid formation” value is ~ 65% with α-synuclein (1 molar equiv. inhibitor) and at least 75% in the series on α-synuclein (2 molar equiv. inhibitor). Also, in the series on α-synuclein, the “Formation of off-path (non-amyloid) precipitates in the inhibition assays” value is reported as “co-precipitates”. The compound also came in with a β-sheet population in series [2] of 94%. Besides, in series [2], the “Folded state population (χF)” value came out at 0.94±0.02.

On to RGAVVTGR-NH2 [reference compound], for which the “Inhibition of α-syn amyloid fibril formation” value in the series on α-syn [3] (2:1, 1:1 and 1:2 (peptide:α-syn) molar ratios) is reported as “completely inhibit”. Besides, the “%-Inhib. of HFIP-induced α-syn amyloid formation” value with α-synuclein (2 molar equiv. inhibitor) is given as below 25%. Further, the “Inhibitory activity on α-syn amyloid formation (in words)” value in the series on α-synuclein (4 molar equivalents of the peptide, single experiment) is given as “absence of inhibitory activity”.

As to `O=C(O[C@@H]1Cc2c(O)cc(O)cc2O[C@@H]1c1cc(O)c(O)c(O)c1)c1cc(O)c(O)c(O)c1` [EGCG, (−)-Epi-gallocatechin-3-gallate, reference compound], the “Upfield shifts Δδ(1H) of α-syn HSQC peaks” value with α-syn [1] (200 µM α-syn, 50 mM phosphate, pH 6.5, 303K, 5 molar equivalents of EGCG) was 0.007 – 0.010 ppm. The “Binding locus on α-syn from titration shifts in 15N HSQC spectra” value with α-syn [1] is recorded as “shifts at C-terminal sites”. The “Upfield 1H shift for most α-syn HSQC peaks” value in the series with α-syn [4] is reported as 0.04 ppm. For the same compound, the “Time the random coil CD signature remained after HFIP addition” value in the series with α-syn [5] worked out at 8 h. The “%-Inhib. of HFIP-induced α-syn amyloid formation” value with α-synuclein (2 molar equiv. inhibitor) is ~ 65%.

Consider RWEKRW-DRGSGR-WFYFND [mWWhp], for which the “%-Inhib. of HFIP-induced α-syn amyloid formation” value in the series with α-synuclein (2 molar equiv. inhibitor) is listed as ~ 50%. Further, the “Formation of off-path (non-amyloid) precipitates in the inhibition assays” value with α-synuclein was “did not produce off-path precipitates”.

On to RWFYFN-DRGSGK-WEKRWD [cp-mWWhp], for which, in the series with α-synuclein (2 molar equiv. inhibitor), the “%-Inhib. of HFIP-induced α-syn amyloid formation” value was below 20%.

Consider “cyclo-(K-KLTVW-IpGK-WITVS-IpP) (head to tail) [cyclo-WW2]”, for which, in the series with α-syn [1], the “Binding locus on α-syn from titration shifts in 15N HSQC spectra” value is recorded as “Q109/E137-span”. The “%-Inhib. of HFIP-induced α-syn amyloid formation” value in the series with α-synuclein (1 molar equiv. inhibitor) is given as ~ 75%; in the series on α-synuclein (2 molar equiv. inhibitor) it was above 90%. Besides, in the series on α-synuclein (2:1 peptide to α-syn ratio, 2 vol-% HFIP), the “Inhibitory activity on α-syn β-structure / amyloid formation (in words)” value is “complete inhibition”.

As for GKWITVS-IpPK-KLTVWIp [cp-WW2], the “Binding locus on α-syn from titration shifts in 15N HSQC spectra” value in the series with α-syn [1] is listed as “isolated to the C-terminus”. The “%-Inhib. of HFIP-induced α-syn amyloid formation” value with α-synuclein (1 molar equiv. inhibitor) is listed as ~ 35%; with α-synuclein (2 molar equiv. inhibitor), ~ 65%.

On to VAQKT-(N-Me)V, for which the “Inhibition of α-syn fibril formation” value with α-syn [3] (N-methylation of sites in residues 71–82) is on record as “effective inhibitor”.

(RYTTHCHRKYE)2 (disulfide) [RY-HCH-YE]: in the series with α-synuclein (2 molar equiv. inhibitor), the “%-Inhib. of HFIP-induced α-syn amyloid formation” value is recorded as ~ 70%. In series [2], the β-sheet population is recorded as 28% and the “Folded state population (χF)” value was 0.28±0.13.

For the compound RAVTW-NPATGK-WITVWE [RAVWW], the “%-Inhib. of HFIP-induced α-syn amyloid formation” value in the series with α-synuclein (2 molar equiv. inhibitor) was ~ 60%. In the series with α-synuclein, the “Formation of off-path (non-amyloid) precipitates in the inhibition assays” value is “did not produce off-path precipitates”.

On to “(Ac-YTTVCIRKYTG)2 (disulfide) [AcY-VCI-YTG]”, for which, in the series on α-synuclein (2 molar equiv. inhibitor), the “%-Inhib. of HFIP-induced α-syn amyloid formation” value is ~ 70%. The “Folded state population (χF)” value in series [2] is on record as 0.84.

Consider KCLTVW-IpGK-WITVCA (disulfide) [WW2-DS], for which the “%-Inhib. of HFIP-induced α-syn amyloid formation” value was below 30% in the series on α-synuclein (1 molar equiv. inhibitor) and ~ 50% with α-synuclein (2 molar equiv. inhibitor).
